Screening data (PubChem BioAssay)
The list is not random: actives were taken first. Their share in the collection is about 3%.
TRPC6 act – mouse TRPC6 channel activation | Q61143 | HEK293-TRPC6 membrane potential dye fluorescence; hits give high values | B-score at 10 µM | 310,000 compounds, 0.13% hits | AID 2550;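 active = B-score of the integrated fluorescence ratio above library mean plus 3 SD, and starting fluorescence ratio within library mean plus 5 SD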;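 also: higher score means more depolarization so channel activation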
TRPC4 block – blocks the mouse TRPC4 cation channel; HEK293 TRPC4beta/mu-opioid, DAMGO-evoked Fluo4 calcium flux; hits give low values; B-score at 10 µM; 300,000 compounds, 0.39% hits; AID 2247;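 active = B-score over 3 SD under the library average, no early fluorescence shift, positive overall ratio signal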
Target sequence (Q9QUQ5 whole entry, looked up): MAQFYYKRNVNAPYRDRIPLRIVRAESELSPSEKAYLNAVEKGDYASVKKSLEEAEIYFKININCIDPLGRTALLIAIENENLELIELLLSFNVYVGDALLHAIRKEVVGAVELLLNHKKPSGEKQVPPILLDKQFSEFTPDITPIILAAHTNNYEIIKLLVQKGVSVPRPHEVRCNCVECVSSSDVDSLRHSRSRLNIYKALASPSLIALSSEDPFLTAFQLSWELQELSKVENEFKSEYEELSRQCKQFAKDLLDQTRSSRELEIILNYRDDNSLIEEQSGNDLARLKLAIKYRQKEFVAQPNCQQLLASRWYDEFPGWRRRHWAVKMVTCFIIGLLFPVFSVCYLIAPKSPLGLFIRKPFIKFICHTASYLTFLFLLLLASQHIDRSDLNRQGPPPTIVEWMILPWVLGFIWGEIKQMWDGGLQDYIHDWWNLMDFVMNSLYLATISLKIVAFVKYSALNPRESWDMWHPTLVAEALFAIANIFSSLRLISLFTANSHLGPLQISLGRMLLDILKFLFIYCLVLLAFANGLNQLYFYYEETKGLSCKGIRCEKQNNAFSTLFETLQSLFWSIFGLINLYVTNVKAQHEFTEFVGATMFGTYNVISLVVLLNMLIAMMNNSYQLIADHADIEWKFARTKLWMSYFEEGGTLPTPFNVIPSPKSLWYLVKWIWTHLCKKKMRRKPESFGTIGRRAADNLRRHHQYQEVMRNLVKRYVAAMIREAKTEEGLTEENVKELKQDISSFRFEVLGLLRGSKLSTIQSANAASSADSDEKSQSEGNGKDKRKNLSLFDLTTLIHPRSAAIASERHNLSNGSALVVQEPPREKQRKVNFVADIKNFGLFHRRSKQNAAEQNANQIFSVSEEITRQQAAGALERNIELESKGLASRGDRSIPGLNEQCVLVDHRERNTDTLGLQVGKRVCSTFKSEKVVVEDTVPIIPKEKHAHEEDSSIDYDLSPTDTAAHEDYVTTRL
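Signal: kinetic Fluo4 fluorescence imaging of calcium influx. Material: stable TRPC4beta/mu-opioid receptor HEK293 cells. Probe or stimulus: DAMGO in two steps, submaximal then maximal.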
TRPC4 potent – allosteric potentiators of mouse TRPC4 channel. 310,000 compounds, 0.42% hits. AID 2227. HEK293 TRPC4beta/mu-opioid, DAMGO EC20, Fluo-4 Ca2+ flux; hits give high values. B-score at 10 µM. Q9QUQ5;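 active = B-score of calcium response area above 5 SD of library B-scores, with initial fluorescence ratio within 5 SD of library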;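 also: B-score of integrated fluorescence ratio over time as area under calcium response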
Kir21 block – blocks the mouse Kir2.1 inward-rectifier potassium channel | P35561 | HEK293-Kir2.1, FluxOR thallium flux fluorescence; hits give low values | B-score at 10 µM | 310,000 compounds, 0.85% hits;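 active = fluorescence ratio B-score at or below minus 3 SD of library scores, with starting-brightness B-score within 2 SD, cut at about -4.2 in these data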;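 also: channel flux triggered by added potassium and thallium sulfate stimulus; B-score of peak minus minimum fluorescence over baseline after thallium stimulus; more negative B-score means stronger Kir2.1 block with less thallium influx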
TRPC4 agonist – opens the mouse TRPC4 cation channel | Q9QUQ5 | HEK293 TRPC4beta/mu-opioid, Fluo4 calcium fluorescence; hits give high values | B-score at 10 µM | 310,000 compounds, 0.49% hits | AID 2237;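 active = B-score above 5 SD of library B-scores, and initial fluorescence ratio not above library mean plus 5 SD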;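 also: positive B-score marks a calcium rise read as TRPC4 activation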
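Assay system: HEK293 cells stably co-expressing mouse TRPC4beta and mu-opioid receptor / Timing: Fluo4 dye loading 45 min at room temperature, 110 s recording / Signal: Fluo4 calcium-sensitive dye fluorescence, kinetic, 1 Hz baseline / Read-out: integrated baseline-normalised fluorescence ratio, converted to per-well B score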
TRPC6 inhibitor – blocks the mouse TRPC6 cation channel | Q61143 | 310,000 compounds, 1.1% hits | HEK293-TRPC6, membrane potential dye, ACh-evoked depolarization; hits give low values | B-score at 10 µM | AID 2553;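 active = B-score under library mean minus 3 SD, initial fluorescence not abnormally high, positive integrated signal ratio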;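 also: B-score derived from integrated fluorescence ratio over the kinetic read; more negative B-score means stronger inhibition of depolarization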
TRPC4 sel inh 2 – second selectivity test of TRPC6 inhibitors: effect on mouse TRPC4 | inhibition, % at 10 µM | shares compounds with TRPC6 inhibitor | 920 compounds, 42% hits | AID 2776 | HEK293 TRPC4/MOR, membrane potential dye fluorescence; channel activated by saturating DAMGO dose;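 active = compounds whose fluorescence signal differed from control wells by over 3 SD, either direction, in both duplicate plates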
TRPC4 spec – selectivity of TRPC6 inhibitors: effect on mouse TRPC4; 920 compounds, 61% hits; AID 2777; HEK293 TRPC4/mu-opioid, membrane potential fluorescence; shares compounds with TRPC6 inhibitor; activity change, negative = inhibition, % at 10 µM;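 active = rise or fall in signal beyond 3 SD of buffer-only wells in both replicate plates, either sign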;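 also: integrated kinetic ratio of fluorescence range over baseline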
HEK293 MPD ctr 2-1 – second counter-screen for TRPC6 inhibitors: parental HEK293 cells. shares compounds with TRPC6 inhibitor. parental HEK293 membrane potential dye fluorescence; maximal acetylcholine challenge after compound addition. signal change vs control, % at 10 µM. 920 compounds, 31% hits;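 active = membrane potential signal moving either way by over 3 SD of the maximum-effect control, in both duplicate plates, meaning non-specific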
HEK293 MPD ctr-1 – checks TRPC6 inhibitor effects in parental HEK293 cells; AID 2780; shares compounds with TRPC6 inhibitor; parental HEK293 membrane potential dye fluorescence; 920 compounds, 60% hits; membrane potential signal change, % at 10 µM;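 active = membrane potential signal shifting up or down by more than 3 SD of buffer-only wells, on both duplicate plates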
HEK293 MPD ctr-2 – parental HEK293 nonspecific activity of TRPC6 modulators; shares compounds with TRPC6 inhibitor; membrane potential dye fluorescence; membrane potential signal change, % at 10 µM; 2,400 compounds, 51% hits; AID 488924;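 active = membrane potential signal moves up or down beyond 5 SD from buffer-only wells, on both duplicate plates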
HEK293 MPD ctr 2-2 – second check of TRPC6 modulator effects in parental HEK293 cells; shares compounds with TRPC6 inhibitor; membrane potential dye fluorescence; after compound, maximal acetylcholine stimulation; inhibition, % at 10 µM; 2,400 compounds, 14% hits; AID 488926;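 active = membrane potential signal drops by more than 5 SD from the mean control signal, in both duplicate plates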;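 also: plate controls were acetylcholine ECmax control wells for no effect and buffer only wells for full effect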
TRPC4 ctr mod – selectivity of TRPC6 modulators against mouse TRPC4; 2,400 compounds, 69% hits; percent change from control (negative = decrease, positive = increase), % at 10 µM; shares compounds with TRPC6 inhibitor; AID 488927; HEK293 TRPC4/mu-opioid, membrane potential fluorescence;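 active = membrane potential signal moved up or down beyond 5 SD of buffer control wells, in both duplicate plates, actives on both sides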;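 also: plate controls were assay buffer wells for no effect and DAMGO maximal-effect wells for full effect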
TRPC4/MOR inh 2 – second selectivity test of TRPC6 modulators against mouse TRPC4; shares compounds with TRPC6 inhibitor; HEK293 TRPC4/mu-opioid, membrane potential dye fluorescence; stimulated with maximal-effect DAMGO; inhibition, % at 10 µM; 2,400 compounds, 55% hits;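 active = drop in membrane potential signal beyond 5 SD of the control wells in both duplicate plates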;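 also: TRPC4 counter screen for TRPC6 hits run under conditions tuned for TRPC6 not TRPC4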
TRPC6 inh conf – confirmation of mouse TRPC6 inhibitors; shares compounds with TRPC6 inhibitor; HEK293-TRPC6, membrane potential dye, ACh-evoked depolarization; inhibition, % at 10 µM; 3,300 compounds, 43% hits; AID 488960;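 active = fluorescence ratio falls more than 5 SD below the full-stimulation control mean, in both duplicate runs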;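 also: integrated fluorescence ratio of peak minus minimum over baseline after agonist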
TRPC6 act confirm – confirmation of mouse TRPC6 activators; activation, % at 10 µM; shares compounds with TRPC6 inhibitor; AID 488961; HEK293-TRPC6 membrane potential dye fluorescence, FDSS; 2,800 compounds, 11% hits;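 active = ratio signal rise beyond 5 SD above unstimulated control wells' mean, seen in both duplicate runs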;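 also: plate controls were buffer EC0 wells for no effect and acetylcholine ECmax response for full effect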
* = called active by the depositor; i = inactive; . = not tested or not shown.

SMILES | TRPC6 act | TRPC4 block | TRPC4 potent | Kir21 block | TRPC4 agonist | TRPC6 inhibitor | HEK293 MPD ctr-2 | HEK293 MPD ctr 2-2 | TRPC4 ctr mod | TRPC4/MOR inh 2 | TRPC6 inh conf | TRPC6 act confirm | others
CN1CCN(c2ccc(NC(=O)c3ccc(Oc4ccccc4)cc3)cc2)CC1 | i | i | i | -0.04 | i | -6.19* | i | i | i | 58.5%* | 47.5%* | i
CC1CCN(CCCNc2cc(NCCO)c([N+](=O)[O-])c3nonc23)CC1 | i | i | i | 0.02 | i | -7.2* | . | . | . | . | 56.8%* | i | TRPC4 sel inh 2=i;TRPC4 spec=-28.8%*;HEK293 MPD ctr 2-1=35.5%*;HEK293 MPD ctr-1=-454.0%*
COc1ccc(C(=O)C[n+]2cc(-c3ccc(OC)cc3)n3c2CCCC3)cc1 | i | i | i | -0.08 | i | i | . | . | . | . | . | .
O=[N+]([O-])c1ccc(Oc2ccc(F)cc2)c2ccncc12 | i | i | i | -0.37 | i | -5.06* | i | i | i | i | i | i
CCCN1CCC(=NNc2ccc(C(=O)O)cc2)CC1 | i | i | i | 0.02 | i | i | . | . | . | . | . | .
CCOc1ccc(-c2nc(CSCC(=O)NC3CC3)c(C)o2)cc1 | i | i | i | 0.42 | i | i | . | . | . | . | . | .
O=S(=O)(c1ccccc1)c1nc(-c2ccccc2)oc1N1CCOCC1 | i | i | i | 1.18 | i | i | . | . | . | . | . | .
COc1ccc(-n2c(NCCN(C)C)nc3sc4c(c3c2=O)CCCCC4)cc1 | i | i | i | -1.11 | i | -7.49* | . | . | . | . | i | i | TRPC4 sel inh 2=i;TRPC4 spec=i;HEK293 MPD ctr 2-1=i;HEK293 MPD ctr-1=i
COc1cccc(OCC(O)CN2CCC(CN3C(=O)c4cccc5cccc(c45)C3=O)CC2)c1 (stereo not drawn) | i | i | i | -1.47 | i | -10.2* | . | . | . | . | i | i | TRPC4 sel inh 2=62.0%*;TRPC4 spec=-14.0%*;HEK293 MPD ctr 2-1=i;HEK293 MPD ctr-1=-138.0%*
COCCN(C(=O)c1ccc(OC2CCN(S(=O)(=O)N(C)C)CC2)cc1)C(C)C | i | i | i | 0.99 | i | i | . | . | . | . | . | .
CC(=N)C1=C(O)CC(c2ccccc2)CC1=O (stereo not drawn) | i | i | i | -0.77 | i | i | . | . | . | . | . | .
COc1ccc(C2CC(c3ccc4ccccc4c3)=NN2C(=O)CNC2CCCCC2)cc1 (stereo not drawn) | i | i | i | -1.51 | i | i | . | . | . | . | . | .
N=c1c(C(=O)NCc2ccco2)cc2c(=O)n3ccccc3nc2n1Cc1ccccc1 | i | i | i | 0.51 | i | -7.09* | i | i | -39.5%* | 45.5%* | i | i
CCCn1c(=N)c(C(=O)NC2CCCC2)cc2c(=O)n3cccc(C)c3nc21 | i | i | i | 0.75 | i | -6.84* | . | . | . | . | 78.1%* | i | TRPC4 sel inh 2=62.5%*;TRPC4 spec=-14.0%*;HEK293 MPD ctr 2-1=-32.5%*;HEK293 MPD ctr-1=-170.5%*
O=C(CCCN1C(=O)/C(=C/c2ccccc2Cl)SC1=S)Nc1ccccn1 | i | i | i | -0.98 | i | i | . | . | . | . | . | .
CN1CCc2c(sc(NC(=O)c3ccc(S(=O)(=O)N4CCc5ccccc54)cc3)c2C(N)=O)C1 | i | i | i | -1.31 | i | i | . | . | . | . | . | .
Oc1ccc(-c2nc3ncccn3c2Nc2ccc3c(c2)OCO3)cc1 | i | i | i | -2.21 | i | i | . | . | . | . | . | .
N=c1c(C(=O)NCCN2CCOCC2)cc2c(=O)n3ccccc3nc2n1CCCN1CCOCC1 | i | i | i | -0.76 | i | -7.57* | . | . | . | . | 77.0%* | i | TRPC4 sel inh 2=69.5%*;TRPC4 spec=3.7%*;HEK293 MPD ctr 2-1=-287.5%*;HEK293 MPD ctr-1=5.5%*
O=[N+]([O-])c1ccc(Cl)c(-c2ccc(/C=N/n3cnnc3)o2)c1 | i | i | i | 0.76 | i | -7.31* | -154.5%* | i | -30.0%* | i | i | i
COc1cc(/C=C2/CC/C(=C/c3ccc(O)c(OC)c3)C2=O)ccc1O | 13.7* | i | i | -4 | 43* | i | 451.0%* | 149.0%* | 100.5%* | i | i | 97.0%*
CCCc1c(C(=O)N/N=C/c2cccc(OCc3ccc(F)cc3)c2)nnn1-c1nonc1N | i | i | i | -0.41 | i | i | . | . | . | . | . | .
COc1ccc(CCN2CC(C(=O)OCC(=O)Nc3c(C)nn(-c4ccccc4)c3C)CC2=O)cc1OC (stereo not drawn) | i | i | i | 1.7 | i | i | . | . | . | . | . | .
CCOc1cc(C(c2c(C)[nH][nH]c2=O)c2c(C)[nH][nH]c2=O)ccc1OC(=O)c1cccc([N+](=O)[O-])c1 | i | i | i | 0.44 | i | i | . | . | . | . | . | .
COc1ccc(Cc2nc(C(=O)Nc3ccccc3)cs2)cc1 | i | i | i | 1.39 | i | i | . | . | . | . | . | .
CCN1CC(C)C(O)(c2ccccc2)CC1C (stereo not drawn) | i | i | i | -1.19 | i | -7.15* | . | . | . | . | i | i | TRPC4 sel inh 2=i;TRPC4 spec=i;HEK293 MPD ctr 2-1=i;HEK293 MPD ctr-1=i
Cc1cccc(NC(=O)CSCc2c(C)noc2C)c1C | i | i | i | 0.05 | i | i | . | . | . | . | . | .
